# Reference: paper PMC10404122 (Drug Design, Development and Therapy, 2023)
# Legend:
# [1] = plasma concentration; cited from earlier work
# [2] = cited from earlier work
# [3] = Stability of plasma samples; format: in vitro ADME; conditions: human plasma (EDTA), −20 °C, HPLC-MS/MS of A2-2
# [4] = cited from earlier work; remark: listed apart in the source
# [5] = Population pharmacokinetic model; format: in vivo, human; conditions: ICU patients, iv, 304 samples from 108 patients, two-compartment model
# Method in brief: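 NONMEM fit with FOCE with interaction. One- vs two-compartment chosen by goodness-of-fit plots. Covariates tested: sex, age, weight, ALB, Scr, Cockcroft-Gault Ccr, CKD-EPI eGFR, CRRT, APACHE II. Forward inclusion at P < 0.05 (ΔOFV −3.84), backward elimination at P < 0.001 (ΔOFV −10.828). Robustness checked with 1000 bootstrap resamples (median, 2.5–97.5 percentiles). VPC, NPDE and external-set MPE/RMSE also run.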
substance,measurement,setting,value
teicoplanin,concentration inducing adverse effects: thrombocytopenia,[1],≥ 40000 ng/mL
same,plasma protein binding rate,[2],over 90%
same,time for which plasma samples were found to be stable,[3],at least 41 days
same,patients in whom the standard dosing regimen was insufficient to achieve 10 mg/L,"[4]; 400 mg q12h×3, 400 mg qd, within the initial three days",more than 50%
same,elimination half-life,[4],169 h
same,"Q, inter-compartmental clearance, final model estimate",[5],3.08 L/h
same,"Vc, volume of the central compartment, final model estimate",[5],14.4 L
same,"Vp, volume of the peripheral compartment, final model estimate",[5],51.6 L
